# Bioassay records as filed in PubChem BioAssay.
# An excerpt weighted towards active compounds, which were near 2.5% of everything screened.
# KLK7 zymogen act – proKLK7 zymogen activators, primary screen, biochemical, fluorescence intensity; purified proKLK7, EDANS-DABCYL substrate fluorescence; 100% is mature enzyme control, 0% vehicle; activation, % at 7 µM; 0.9% of 370,000 active; AID 652039, 2013;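 active means activation above the mean of all tested compounds plus 3 SD, computed per campaign excluding outliers beyond control limits, cut at about 13% in these data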
# Target sequence (P49862 whole entry, looked up): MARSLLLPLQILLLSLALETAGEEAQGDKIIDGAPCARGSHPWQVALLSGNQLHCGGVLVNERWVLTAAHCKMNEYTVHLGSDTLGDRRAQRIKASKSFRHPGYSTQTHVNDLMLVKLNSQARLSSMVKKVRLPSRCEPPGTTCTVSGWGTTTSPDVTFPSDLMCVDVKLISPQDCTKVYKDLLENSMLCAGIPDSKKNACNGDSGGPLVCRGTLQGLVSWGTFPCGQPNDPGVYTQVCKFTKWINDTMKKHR
# ADAM17 inh – ADAM17 inhibitors, primary screen, biochemical, QFRET; Disintegrin and metalloproteinase domain-containing protein 17 (Homo sapiens), P78536; recombinant ADAM17, EDANS/DABCYL FRET peptide cleavage; inhibition, % at 6.95 µM; 0.83% of 370,000 active; AID 720648, 2013;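 active means inhibition above the mean of compounds lying between control limits plus 3 SD, set per campaign, cut at about 8.5% in these data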
# NR2E3 ag-1 – inhibitors of NR2E3-RetCOR corepressor binding, primary screen, NR2E3 agonist project, biochemical, TR-FRET, GST-NR2E3, biotin-RetCOR; 1536-well; AID 2300, 2010; inhibition of corepressor binding, % at 4.78 µM; 0.12% of 320,000 active;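 active means percent inhibition above the cutoff of mean plus 3 SD of all tested compounds, set per screening campaign, cut at about 20% in these data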
#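 Material: NR2E3–RetCOR corepressor complex / Incubation: Compound–protein incubation for 5 h at 4 °C / Dosing: compound at 4.8 µM, single dose / Detection: time-resolved FRET / Benchmarks: high control biotin, low control 0.6% DMSO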
# GASC-1 inh – inhibitors of GASC-1 histone demethylase, primary screen, biochemical, fluorescence, DELFIA europium; Lysine-specific demethylase 4C (Homo sapiens), Q9H3R0; GST-JMJD2C(1-420) H3K9me3 demethylation; inhibition, % at 2.35 µM; 0.069% of 330,000 active; AID 2099, 2009;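 active means more than half of a compound's replicate wells show inhibition beyond 50%, single wells judged on their own value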;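 further: signal counts dimethyl H3K9 product captured on neutravidin plate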
# Target sequence (Q9H3R0 1-420 limits assumed): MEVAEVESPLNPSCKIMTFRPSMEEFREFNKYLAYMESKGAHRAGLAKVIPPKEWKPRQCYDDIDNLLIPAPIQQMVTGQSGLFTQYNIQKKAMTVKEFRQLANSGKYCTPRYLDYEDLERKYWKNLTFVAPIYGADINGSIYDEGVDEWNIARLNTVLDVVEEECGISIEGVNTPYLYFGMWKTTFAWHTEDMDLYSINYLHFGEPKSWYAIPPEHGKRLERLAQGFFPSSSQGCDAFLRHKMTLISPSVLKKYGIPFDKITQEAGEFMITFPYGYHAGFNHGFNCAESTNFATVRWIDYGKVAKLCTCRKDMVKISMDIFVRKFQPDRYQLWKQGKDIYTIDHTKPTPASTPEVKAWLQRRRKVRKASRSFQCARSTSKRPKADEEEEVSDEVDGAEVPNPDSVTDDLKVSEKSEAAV
# NR2E3 ag-2 – NR2E3 agonists in two-hybrid cells, primary screen, cell-based, luminescence, CHO-S, Gal4-NCOR/VP16-NR2E3. luciferase. inhibition of corepressor binding, % at 3.98 µM. 0.35% of 360,000 active. AID 602229, 2012;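 active means inhibition above the mean of all tested compounds plus 3 SD, cut at about 70% in these data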;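 further: higher means lower luciferase signal from less NR2E3 corepressor binding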
# ADAM10 inh – human ADAM10 inhibitors, primary screen, biochemical, QFRET, HTS | 0.62% of 370,000 active | recombinant ADAM10, EDANS/DABCYL FRET peptide cleavage, 3 h | inhibition, % at 7 µM;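 active means inhibition above a per-campaign cutoff equal to the mean of compounds falling between control-based bounds plus 3 SD, cut at about 20% in these data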
# proKLK7 act conf – proKLK7 zymogen activators, confirmation, biochemical, fluorescence intensity, triplicate; shares compounds with KLK7 zymogen act; purified proKLK7, EDANS-DABCYL substrate fluorescence; scaled: vehicle 0, mature enzyme 100; activation, % at 7 µM; 68% of 3,200 active;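 active means activation, as change over the incubation, above the mean of all tested compounds plus 3 SD, cut at about 13% in these data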
# EDANS interfere – EDANS-DABCYL substrate optical interference, artefact control for kallikrein-7 zymogen activator project, biochemical, fluorescence intensity, high throughput; shares compounds with KLK7 zymogen act; no enzyme, 4 h; solvent 0%, active enzyme control 100%; activation, % at 7 µM; 80% of 3,200 active; AID 686952, 2013;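 active means activation above the all-compound mean plus 3 SD, ignoring values outside control-based bounds, cut at about 4.8% in these data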;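 further: value is the 4 h activation minus the activation read at time zero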
# K7 EDANS ctr – counter-screen for kallikrein-7 activators: EDANS-DABCYL interference, dose response. shares compounds with KLK7 zymogen act. EDANS-DABCYL peptide fluorescence interference, no enzyme. EC50, µM. 20% of 250 active. AID 720493;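 active means compounds that raise the fluorescence signal in this interference counterscreen, with EC50 at or below 10 µM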;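 further: intact quenched peptide substrate alone read at 355 nm excitation and 520 nm emission; signal is fluorescence gain from T0 to T4 after four hours at room temperature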
# Hits are given with their value; – = inactive; · = no result shown.
SMILES,KLK7 zymogen act,ADAM17 inh,NR2E3 ag-1,GASC-1 inh,NR2E3 ag-2,ADAM10 inh,proKLK7 act conf,EDANS interfere,others
CCOC(=O)[C@]12CCCC=C1N(Cc1ccc(OC)cc1)C(=O)[C@@H]2CC(=O)N1CCC(c2ccccc2)CC1,–,–,·,·,·,–,·,·,
N#C/C(=C\c1ccncc1)c1nc2c(s1)CCCC2,38.2,–,–,–,–,–,22.1,21.6,
COc1ccc(/C=N/NC2=NS(=O)(=O)c3ccccc32)cc1,–,–,–,–,–,–,·,·,
CCCCN(CC)CCCNC(=O)c1cc2cc3ccc(C)cc3nc2o1,21.6,–,–,–,–,–,–,13.3,
Cc1ccccc1C(=O)N1CCC(C(=O)Nc2ccc(S(=O)(=O)N3CCCCC3)cc2)CC1,–,–,–,–,–,–,·,·,
CCCN(CCC)CCNC(=O)CCC(=O)Nc1ccc2nc(N3CCN(C)CC3)cc(C)c2c1,25,–,–,–,–,–,120,121,
CN(C)CCCNC(=O)C[C@H]1C[C@H](C(=O)N2CCOCC2)[C@@]2(CCC3CCCC3)c3[nH]c4cc(-c5ccco5)ccc4c3CCN2C1=O,68,–,·,·,–,–,51,51,
O=c1c2ccccc2nc2ccccn12,50,–,–,–,–,–,42,41,
CC(=O)c1ccc(Sc2ccccc2)c([N+](=O)[O-])c1,–,–,–,–,–,–,·,·,
O=C1c2ccccc2-c2n[nH]c3cccc1c23,63,–,·,·,–,–,74,75,
Cc1ccc(S(=O)(=O)NN2C(=O)c3ccccc3NC2c2ccccn2)cc1 (stereo not drawn),20,–,–,–,–,–,–,4.4,
CCOC(=O)C1=NOC(C(=O)NCCO)(C(=O)C2CC2)C1 (stereo not drawn),–,–,·,·,·,–,·,·,
CCCCc1cc(=O)oc2cc(C)c(CN3CCCC3)c(O)c12,–,–,–,–,–,–,·,·,
O=C(Nc1ccc(F)cc1)c1ccc2c(c1)S(=O)(=O)N=C1CCCCCN12,–,–,–,–,–,–,·,·,
Cc1ccc2nc(-c3ccc(SCC(=O)N4CCc5ccccc54)nc3)[nH]c2c1,–,–,–,–,–,–,·,·,
CCOC(=O)[C@]12CCCC=C1N(Cc1ccco1)C(=O)[C@H](CC(=O)NCC1CCCCC1)C2,–,–,·,·,–,–,·,·,
CCn1cc(C2CC(=O)NC2=O)c2ccccc21 (stereo not drawn),–,–,–,–,–,–,·,·,
COc1ccc(CNC(=O)C[C@H]2C[C@H](C(=O)N3CCOCC3)[C@@]3(CCC4CCCC4)c4[nH]c5cc(-c6ccco6)ccc5c4CCN3C2=O)cc1OC,–,–,·,·,–,–,·,·,
O=c1c(-c2ccc(Cl)cc2)coc2c(CN3CCOCC3)c(O)ccc12,19,–,–,–,–,–,21,23,
O=C1O[C@@H](c2ccc(O)cc2)Cc2cccc(O)c21,49.3,–,–,–,–,–,43.8,51.9,
CN(C)C(CNC(=O)c1cc(-c2ccco2)nc2ccccc12)c1ccccc1 (stereo not drawn),31,–,·,–,–,–,–,–,
COc1cc(/C=C/C(=O)Nc2nc3ccc(S(=O)(=O)NC(C)C)cc3s2)cc(OC)c1OC,15,–,–,–,–,–,59,63,
Cc1nn2c(-c3ccccc3)ccnc2c1-c1ccccc1,–,–,–,–,–,–,·,·,
COc1ccc(OC)c(C=Nc2ccccc2-c2nc3ccccc3[nH]2)c1,31,–,–,–,–,–,–,–,
CCC(=O)Nc1ccc(S(=O)(=O)NC[C@H]2O[C@@H](n3cnc4c(=O)[nH]c(N)nc43)[C@H](O)[C@@H]2O)cc1,–,–,·,·,–,–,·,·,
SMILES,KLK7 zymogen act,ADAM17 inh,NR2E3 ag-1,GASC-1 inh,NR2E3 ag-2,ADAM10 inh,proKLK7 act conf,EDANS interfere,others
CNC(=S)NNC(=O)c1sccc1OCc1ccc(Cl)cc1Cl,–,–,–,–,–,–,·,·,
O=C(c1cccn2c(=O)c3cc(Cl)ccc3nc12)N1CCOCC1,52,–,–,–,–,–,65,73,
Cc1ccc(S(=O)(=O)NN2C(=O)c3ccccc3NC2c2cccc(O)c2)cc1 (stereo not drawn),–,–,–,–,–,–,·,·,
O=c1oc2ccccc2c(Nc2ccccc2O)c1[N+](=O)[O-],–,–,–,–,–,–,·,·,
CCCCN(CC)CCNC(=O)c1cc2cc3ccc(Cl)cc3nc2o1,–,–,–,–,–,–,·,·,
CCN(CC(=O)Nc1ccc(NC(C)=O)cc1)C(=O)c1cc(S(=O)(=O)N2CCCCCC2)ccc1OC,–,–,–,–,–,–,·,·,
CCN(CC)CCn1nc2c3c(cccc3c1=O)-c1ccccc1-2,18,–,–,–,–,–,–,–,
N#Cc1ccc(-c2cccc3nccn23)cc1,78,–,·,·,–,–,73,68,
Nc1nccnc1C(=O)OCc1nc2sc3c(c2c(=O)[nH]1)CCCC3,48.9,–,–,–,–,–,89.2,74.6,K7 EDANS ctr=6.48
CN1CCN(c2c(F)cc3c(=O)c(C(=O)O)cn4c3c2SCC4)CC1,98.0,–,–,–,–,–,35.1,43.0,
C[C@H](O)[C@@H]1C(=O)N2CCc3c([nH]c4ccccc34)[C@@H]2C[C@@H]1N(C)C(=O)NC1CCCCC1,36,–,·,·,–,–,26,21,K7 EDANS ctr=8.4
CCN(CC)CCCNc1oc(/C=C/c2ccccc2)nc1C#N,104,–,–,–,–,–,28,18,K7 EDANS ctr=–
CCN(CCn1cccn1)Cc1ccccc1OCC(O)CN1CCc2ccccc2C1 (stereo not drawn),–,–,–,–,–,–,·,·,
COc1ccc(-c2cc(C(=O)NC3CC3)c3ccccc3n2)cc1,42.3,–,–,–,–,–,25.3,15.4,K7 EDANS ctr=–
COc1ccccc1-c1c(C)oc2c(CN3CCCC(C)C3)c(O)ccc2c1=O (stereo not drawn),45,–,·,–,–,–,72,69,
COC(=O)[C@]12C[C@H](CC(=O)NCc3ccc(C)o3)C(=O)N(Cc3ccc(Cl)cc3Cl)C1=C[C@H](C(C)(C)C)O[C@@H]2C,–,–,·,·,·,–,·,·,
c1csc(C2Nc3ccccc3-c3nc4ccccc4n32)c1 (stereo not drawn),89.7,–,–,–,–,–,29.8,27.3,
COCC(=O)N(C)[C@H]1C[C@H]2c3[nH]c4ccccc4c3CCN2C(=O)[C@H]1[C@H](C)O,27,–,·,·,–,–,40,42,
